Measured values reported in ChEMBL document CHEMBL1157070, “Polyhydroxysteroidal glycosides from the starfish Anthenea chinensis” (J Nat Prod, 2010).
The source made the active and inactive calls. The calls are words filed in the database; no cut-off is given here.

What was measured:
K562 = assay: Cytotoxicity against human K562 cells after 72 hrs by MTT assay; assay type: functional, cell-based; settings: K562, 72 h
Summary of the method: (§1)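 MTT colorimetric read-out per a previously described method. K-562 (human leukemia) used 10-hydroxycamptothecine as positive control, U87MG (human spongioblastoma) used nimustine. IC50 read from dose-response curves as the concentration causing 50% reduction in absorption versus control cells. Mean of three independent experiments, triplicate wells per concentration.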

[1] = Cytotoxicity against human U87MG cells after 72 hrs by MTT assay; assay type: functional, cell-based, U-87MG ATCC; settings: U-87 MG; summary of the method: as §1
Bel-7402 = assay: Cytotoxicity against human Bel7402 cells after 72 hrs by SRB assay; assay type: functional, cell-based; settings: Bel-7402, 72 h
Summary of the method: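 Human hepatoma BEL-7402 cells, sulforhodamine B protein stain per a reported method. Dose-response curves plotted; IC50 taken as the concentration giving 50% lower absorption than control cells. Means of three independent experiments, each concentration in triplicate wells. 10-Hydroxycamptothecine as positive control.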

Tubulin (Sus scrofa) = Tubulin (Sus scrofa) (UniProt P02554+P02550); assay: Induction of pig brain tubulin polymerization at 10 ug/ml
Tubulin (Sus scrofa), sequence (P02550 whole entry, looked up): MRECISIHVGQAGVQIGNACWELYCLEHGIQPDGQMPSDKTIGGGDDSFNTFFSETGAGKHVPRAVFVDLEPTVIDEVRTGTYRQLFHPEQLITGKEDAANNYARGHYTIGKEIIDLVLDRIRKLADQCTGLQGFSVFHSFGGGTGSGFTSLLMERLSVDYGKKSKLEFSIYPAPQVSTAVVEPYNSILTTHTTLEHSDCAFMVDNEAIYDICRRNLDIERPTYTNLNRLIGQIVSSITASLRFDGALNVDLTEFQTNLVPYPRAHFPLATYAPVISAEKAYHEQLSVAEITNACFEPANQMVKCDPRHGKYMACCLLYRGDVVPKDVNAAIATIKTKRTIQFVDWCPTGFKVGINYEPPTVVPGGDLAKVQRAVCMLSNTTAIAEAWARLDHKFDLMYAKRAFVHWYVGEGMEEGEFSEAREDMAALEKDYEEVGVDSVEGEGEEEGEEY
Tubulin (Sus scrofa), sequence (P02554 whole entry, looked up): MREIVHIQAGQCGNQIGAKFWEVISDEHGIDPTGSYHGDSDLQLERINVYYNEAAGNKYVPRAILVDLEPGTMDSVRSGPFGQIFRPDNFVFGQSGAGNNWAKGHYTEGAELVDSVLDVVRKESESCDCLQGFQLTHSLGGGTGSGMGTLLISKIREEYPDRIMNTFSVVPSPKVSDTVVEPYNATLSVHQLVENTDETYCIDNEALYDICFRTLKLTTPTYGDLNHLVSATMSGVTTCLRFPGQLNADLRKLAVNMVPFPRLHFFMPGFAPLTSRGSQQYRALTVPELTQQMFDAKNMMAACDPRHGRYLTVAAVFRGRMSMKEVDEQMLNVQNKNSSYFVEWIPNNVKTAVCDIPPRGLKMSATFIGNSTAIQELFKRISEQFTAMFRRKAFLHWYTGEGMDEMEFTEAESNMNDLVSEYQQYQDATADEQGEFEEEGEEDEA

Structure (SMILES) | Activity (Tubulin (Sus scrofa)) | IC50 (K562) | IC50 [1] | IC50 (Bel-7402)
CC[C@@]1(O)C(=O)OCc2c1cc1n(c2=O)Cc2cc3cc(O)ccc3nc2-1 [HYDROXYCAMPTOTHECIN] |  | 0.16 µM |  | 0.36 µM
Cc1ncc(CNC(=O)N(CCCl)N=O)c(N)n1 [NIMUSTINE] |  |  | 0.84 µM | 
CCC(CC[C@@H](C)[C@H]1[C@H](O[C@@H]2O[C@@H]([C@@H](O)COC)[C@H](O)[C@H]2O)CC2=C3[C@@H](O[C@@H]4O[C@@H]([C@@H](O)COC)[C@H](O)[C@H]4O)[C@@H](O)[C@H]4C[C@H](O)CC[C@]4(C)[C@H]3CC[C@@]21C)C(C)C (mixture of isomers) |  | 0.6 µM | 3.6 µM | 2.7 µM

The next lines start with results.

Activity (Tubulin (Sus scrofa)) | Structure (SMILES) | IC50 (K562) | IC50 [1] | IC50 (Bel-7402)
inactive | COC[C@H](O)[C@@H]1O[C@@H](O[C@@H]2[C@@H](O)[C@H](O[C@@H]3CC4=C5[C@@H](O)[C@@H](O)[C@H]6C[C@H](O)CC[C@]6(C)[C@H]5CC[C@]4(C)[C@H]3[C@H](C)CCCC(C)C)O[C@H]2[C@@H](O)COC)[C@H](O)[C@H]1O [ANTHENOSIDE E] | 6.1 µM | > 25.4 µM | 8.3 µM
inactive | C=C(CC[C@@H](C)[C@H]1[C@H](O[C@@H]2O[C@@H]([C@@H](O)COC)[C@H](O[C@@H]3O[C@@H]([C@@H](O)COC)[C@H](O)[C@H]3O)[C@H]2O)CC2=C3[C@@H](O)[C@@H](O)[C@H]4C[C@H](O)CC[C@]4(C)[C@H]3CC[C@@]21C)C(C)C [ANTHENOSIDE G] | 4.6 µM | > 25.1 µM | 5.5 µM
inactive | CCC(CC[C@@H](C)[C@H]1[C@H](O[C@@H]2O[C@@H]([C@@H](O)COC)[C@H](O[C@@H]3O[C@@H]([C@@H](O)COC)[C@H](O)[C@H]3O)[C@H]2O)CC2=C3[C@@H](O)[C@@H](O)[C@H]4C[C@H](O)CC[C@]4(C)[C@H]3CC[C@@]21C)C(C)C (mixture of isomers) | 2.8 µM | > 24.5 µM | 4.9 µM
